Tests used:
[1] = system: Rattus norvegicus; experiment: Triglyceride level in cholesterol-fed male rats at 55 mg/kg/day relative to control; type: functional
In short: (§1)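 Male Sprague–Dawley rats on a cholesterol diet, in groups of six, received the compound in the diet ad libitum for 8 days. Serum triglycerides are expressed as % change relative to untreated controls, with significance at p < 0.05 versus controls.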

[2] = system: Rattus norvegicus; experiment: Increase of HDL level in cholesterol-fed male rats by ultracentrifugation method at 55 mg/kg/day relative to control; type: functional
In short: (§2)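 Cholesterol-fed male Sprague–Dawley rats, six per group, given drug in the diet ad libitum for 8 days. Serum lipoproteins separated by classical ultracentrifugation and HDL cholesterol measured by an enzymatic colorimetric method. Expressed as % change versus untreated controls, with significance set at p < 0.05.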

[3] = system: Rattus norvegicus; experiment: Increase of Apolipoprotein A-I level in cholesterol-fed male rats at 55 mg/kg/day relative to control; type: functional
In short: (§3)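 Drug mixed into diet, fed ad libitum for 8 days to groups of six male Sprague–Dawley rats on a cholesterol diet. Serum Apo A-I measured by SDS–polyacrylamide gel electrophoresis or by rat competition ELISA. Reported as % change versus untreated controls, with significance set at p < 0.05.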

[4] = biological target: T1, Peroxisome proliferator-activated receptor alpha (Rattus norvegicus, UniProt P37230); experiment: Activity against PPAR-alpha
T1 sequence (P37230 whole entry): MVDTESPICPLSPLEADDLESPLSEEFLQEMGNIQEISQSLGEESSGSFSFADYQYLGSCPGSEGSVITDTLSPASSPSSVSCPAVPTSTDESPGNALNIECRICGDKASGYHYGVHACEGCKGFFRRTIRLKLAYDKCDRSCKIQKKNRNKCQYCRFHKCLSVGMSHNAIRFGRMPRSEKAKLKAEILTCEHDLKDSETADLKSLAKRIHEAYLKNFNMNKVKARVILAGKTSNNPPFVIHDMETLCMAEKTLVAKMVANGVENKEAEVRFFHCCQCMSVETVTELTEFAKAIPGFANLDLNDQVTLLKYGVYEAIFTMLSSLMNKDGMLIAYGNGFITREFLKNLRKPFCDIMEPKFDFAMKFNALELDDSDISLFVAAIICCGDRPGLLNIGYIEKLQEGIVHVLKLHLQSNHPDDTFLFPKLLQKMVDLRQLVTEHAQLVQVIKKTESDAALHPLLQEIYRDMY

[5] = system: Rattus norvegicus; experiment: Increase of total cholesterol level in cholesterol-fed male rats at 55 mg/kg/day relative to control; type: functional
In short: (§4)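 Dietary (ad libitum) dosing of groups of six male Sprague–Dawley rats on a cholesterol diet for 8 days. Serum total cholesterol was quantitated enzymatically by a colorimetric method and expressed as % change relative to untreated controls, with significance at p < 0.05.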

[6] = system: Rattus norvegicus; experiment: Weight gain in cholesterol-fed male rats at 55 mg/kg/day relative to control; type: functional
In short: (§5)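 Groups of six male Sprague–Dawley rats on a cholesterol diet received the compound in the diet, ad libitum, over 8 days. Body weight gain is reported as % change relative to untreated controls.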

[7] = system: Rattus norvegicus; experiment: Increase of HDL level in cholesterol-fed male rats by FPLC method at 55 mg/kg/day relative to control; type: functional
In short: (§6)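 Groups of six male Sprague–Dawley rats on a cholesterol diet received drug in the diet, ad libitum, for 8 days. Serum lipoproteins separated by FPLC, adapted for robotic automation, and cholesterol quantitated enzymatically by colorimetry. HDL given as % change versus untreated controls, with significance set at p < 0.05.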

[8] = biological target: T2, Peroxisome proliferator-activated receptor delta (Homo sapiens, UniProt Q03181); experiment: Activity against PPAR-delta
T2 sequence (Q03181 whole entry): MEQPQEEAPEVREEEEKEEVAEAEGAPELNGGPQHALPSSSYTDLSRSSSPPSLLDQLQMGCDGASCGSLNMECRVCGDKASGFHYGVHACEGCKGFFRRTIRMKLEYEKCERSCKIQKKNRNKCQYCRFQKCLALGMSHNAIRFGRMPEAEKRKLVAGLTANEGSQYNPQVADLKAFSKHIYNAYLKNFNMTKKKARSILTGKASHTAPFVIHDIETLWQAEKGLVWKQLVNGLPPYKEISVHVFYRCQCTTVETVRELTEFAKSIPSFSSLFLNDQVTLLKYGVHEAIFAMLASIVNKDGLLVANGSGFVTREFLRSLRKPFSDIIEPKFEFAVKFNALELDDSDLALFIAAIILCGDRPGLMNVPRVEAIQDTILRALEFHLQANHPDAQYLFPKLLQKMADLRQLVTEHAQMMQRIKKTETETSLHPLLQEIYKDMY

[9] = system: Rattus norvegicus; experiment: Increase of HDL level in cholesterol-fed male rats by ultracentrifugation method at 62 mg/kg/day relative to control; type: functional; in short: as §2
[10] = system: Rattus norvegicus; experiment: Increase of total cholesterol level in cholesterol-fed male rats at 62 mg/kg/day relative to control; type: functional; in short: as §4
[11] = species: Rattus norvegicus; experiment: Increase in liver enzyme Alkaline phosphatase; type: functional; design: concentration or dose not given beside the values
[12] = system: Rattus norvegicus; experiment: Weight gain in cholesterol-fed male rats at 62 mg/kg/day relative to control; type: functional; in short: as §5
[13] = system: Rattus norvegicus; experiment: Increase of Apolipoprotein A-I level in cholesterol-fed male rats at 62 mg/kg/day relative to control; type: functional; in short: as §3
[14] = species: Rattus norvegicus; experiment: Increase in liver enzyme Aspartate aminotransferase; type: functional; design: concentration or dose not given beside the values
[15] = system: Rattus norvegicus; experiment: Increase of HDL level in cholesterol-fed male rats by FPLC method at 62 mg/kg/day relative to control; type: functional; in short: as §6
[16] = system: Rattus norvegicus; experiment: Triglyceride level in cholesterol-fed male rats at 62 mg/kg/day relative to control; type: functional; in short: as §1
[17] = system: Rattus norvegicus; experiment: Triglyceride level in cholesterol-fed male rats at 79 mg/kg/day relative to control; type: functional; in short: as §1
[18] = system: Rattus norvegicus; experiment: Increase of total cholesterol level in cholesterol-fed male rats at 79 mg/kg/day relative to control; type: functional; in short: as §4
[19] = system: Rattus norvegicus; experiment: Increase of HDL level in cholesterol-fed male rats by ultracentrifugation method at 79 mg/kg/day relative to control; type: functional
In short: (§7)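 Compound given in the diet, ad libitum, to groups of six male Sprague–Dawley rats on a cholesterol diet for 8 days. Serum lipoproteins were separated by classical ultracentrifugation, and HDL cholesterol was quantitated by an enzymatic colorimetric method. Results are reported as % change relative to untreated controls, with significance at p < 0.05 versus controls.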

[20] = system: Rattus norvegicus; experiment: Weight gain in cholesterol-fed male rats at 79 mg/kg/day relative to control; type: functional; in short: as §5
[21] = system: Rattus norvegicus; experiment: Increase of Apolipoprotein A-I level in cholesterol-fed male rats at 79 mg/kg/day relative to control; type: functional; in short: as §3
[22] = system: Rattus norvegicus; experiment: Increase of HDL level in cholesterol-fed male rats by FPLC method at 79 mg/kg/day relative to control; type: functional; in short: as §6
[23] = system: Rattus norvegicus; experiment: Increase of Apolipoprotein A-I level in cholesterol-fed male rats at 77 mg/kg/day relative to control; type: functional; in short: as §3
[24] = system: Rattus norvegicus; experiment: Triglyceride level in cholesterol-fed male rats at 77 mg/kg/day relative to control; type: functional; in short: as §1
[25] = system: Rattus norvegicus; experiment: Increase of HDL level in cholesterol-fed male rats by FPLC method at 77 mg/kg/day relative to control; type: functional; in short: as §6
[26] = system: Rattus norvegicus; experiment: Weight gain in cholesterol-fed male rats at 77 mg/kg/day relative to control; type: functional; in short: as §5
[27] = system: Rattus norvegicus; experiment: Increase of HDL level in cholesterol-fed male rats by ultracentrifugation method at 77 mg/kg/day relative to control; type: functional; in short: as §7
[28] = system: Rattus norvegicus; experiment: Increase of total cholesterol level in cholesterol-fed male rats at 77 mg/kg/day relative to control; type: functional; in short: as §4
[29] = system: Rattus norvegicus; experiment: Triglyceride level in cholesterol-fed male rats at 57 mg/kg/day relative to control; type: functional; in short: as §1
[30] = system: Rattus norvegicus; experiment: Increase of Apolipoprotein A-I level in cholesterol-fed male rats at 57 mg/kg/day relative to control; type: functional; in short: as §3
[31] = system: Rattus norvegicus; experiment: Increase of HDL level in cholesterol-fed male rats by ultracentrifugation method at 57 mg/kg/day relative to control; type: functional; in short: as §2
[32] = system: Rattus norvegicus; experiment: Increase of HDL level in cholesterol-fed male rats by FPLC method at 57 mg/kg/day relative to control; type: functional; in short: as §6
[33] = system: Rattus norvegicus; experiment: Increase of total cholesterol level in cholesterol-fed male rats at 57 mg/kg/day relative to control; type: functional; in short: as §4
[34] = system: Rattus norvegicus; experiment: Weight gain in cholesterol-fed male rats at 57 mg/kg/day relative to control; type: functional; in short: as §5

Question: What does the source list for `CCC/N=C(\S)Nc1cc(Cl)ccc1C`?
Answer: Activity [1]: -54%; Activity [2]: 83%; Activity [3]: 54%; EC50 [4]: > 100 µM; Activity [5]: 6%; Activity [6]: -78%; Activity [7]: 292%; EC50 [8]: > 100 µM

Question: `CC[C@H]1CCCCN1/C(S)=N/c1cc(Cl)ccc1C` was tested. Which Activity [9] did it give?
Answer: 124%

Question: What about the Activity [10] of the same molecule?
Answer: 126%

Question: What about the Activity [11] of the same molecule?
Answer: 129%

Question: What about the Activity [12] of the same molecule?
Answer: -88%

Question: What about the Activity [13] of the same molecule?
Answer: 39%

Question: And the Activity [14]?
Answer: 85%

Question: And the EC50 [4]?
Answer: > 100 µM

Question: And the Activity [15]?
Answer: 404%

Question: What about the Activity [16] of the same molecule?
Answer: -56%

Question: What about the EC50 [8] of the same molecule?
Answer: > 100 µM

Question: `CCC/N=C(\S)Nc1cc(OC)ccc1OC` was tested. Which Activity [17] did it give?
Answer: -23%

Question: And the Activity [18]?
Answer: 60%

Question: And the Activity [19]?
Answer: 108%

Question: What about the Activity [20] of the same molecule?
Answer: 14%

Question: What about the Activity [21] of the same molecule?
Answer: 19%

Question: And the Activity [22]?
Answer: 97%

Question: How did the Activity [23] turn out when `Cc1ccc(Cl)cc1/N=C(\S)NC(C)(C)C` was run?
Answer: 60%

Question: And the Activity [24]?
Answer: -31%

Question: What about the Activity [25] of the same molecule?
Answer: 22%

Question: What about the Activity [26] of the same molecule?
Answer: 9%

Question: And the Activity [27]?
Answer: 30%

Question: And the Activity [28]?
Answer: -15%

Question: Which Activity [23] does the source give for `Cc1ccc(Cl)cc1/N=C(\S)NCc1ccccc1` here?
Answer: 27%

Question: What about the Activity [24] of the same molecule?
Answer: -21%

Question: And the Activity [25]?
Answer: 136%

Question: And the Activity [26]?
Answer: 41%

Question: What about the Activity [27] of the same molecule?
Answer: 135%

Question: What about the Activity [28] of the same molecule?
Answer: 97%

Question: For `CCC/N=C(\S)Nc1cc(F)ccc1C`, which Activity [29] is on record?
Answer: -58%

Question: And the Activity [30]?
Answer: 18%

Question: And the Activity [31]?
Answer: 152%

Question: What about the Activity [32] of the same molecule?
Answer: 312%

Question: And the Activity [33]?
Answer: 54%

Question: And the Activity [34]?
Answer: -77%

Question: Which results are given for `CCC/N=C(\S)Nc1cc(C)ccc1C`?
Answer: Activity [9]: 127%; Activity [10]: 29%; Activity [11]: 75%; Activity [12]: -38%; Activity [13]: 72%; Activity [15]: 278%; Activity [16]: -59%
